For two molecules, IC50 and inhibition results are on record in ChEMBL document CHEMBL3124880, “4-(3-Chloro-5-(trifluoromethyl)pyridin-2-yl)-N-(4-methoxypyridin-2-yl)piperazine-1-carbothioamide (ML267), a potent inhibitor of bacterial phosphopantetheinyl transferase that attenuates secondary metabolism and thwarts bacterial growth” (J Med Chem, 2014).

Experiment [1] concerns Bacillus subtilis. Briefly: Antibacterial activity against Bacillus subtilis HM489 assessed as cellular ATP content after 5 hrs by BacTiter-Glo assay. In kind it is functional, organism-based. Particulars: HM489, 5 h.
The subject of experiment [2] is Bacillus subtilis. Nature of the experiment: Inhibition of Bacillus subtilis Sfp-PPTase. The essentials:
(§1)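 qHTS fluorescence assay in 50 mM HEPES-Na pH 7.6, 10 mM MgCl2, 0.01% NP-40, 0.01% BSA. Final enzyme 15 nM Sfp or 100 nM AcpS. Enzyme preincubated with compound 15 min at room temperature, then rhodamine-CoA 5 μM and BHQ-2-YbbR 12.5 μM (final) added. Fluorescence (525 ex/598 em) read at start and after 30 min (Sfp) or 60 min (AcpS); the difference gives the rate. Eight concentrations from 3.6 nM to 114 μM, run in triplicate.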

The test system of experiment [3] is Bacillus subtilis. Nature of the experiment: Inhibition of Bacillus subtilis AcpS-PPTase. The gist of the method: as §1
The nature of experiment [4]: Inhibition of Bacillus subtilis AcpS-PPTase using rhodamine-CoA/BHQ-2-YbbR as substrate preincubated for 15 mins followed by substrate addition by HTS assay. The essentials:
(§2)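 AcpS-PPTase at 100 nM final in 50 mM HEPES-Na pH 7.6, 10 mM MgCl2, 0.01% Nonidet P-40, 0.01% BSA; compound preincubated 15 min at room temperature, then rhodamine-CoA (5 μM final) and BHQ-2-YbbR (12.5 μM final) added. Fluorescence read (525 ex/598 em) at start and after 60 min; difference gives rate.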

The nature of experiment [5]: Inhibition of Bacillus subtilis Sfp-PPTase using rhodamine-CoA/BHQ-2-YbbR as substrate preincubated for 15 mins followed by substrate addition by HTS assay.
Experiment [6] relates to Bacillus subtilis. Briefly: Inhibition of Bacillus subtilis Sfp-PPTase using CoA/apo-ACP as substrate preincubated for 10 mins followed by substrate addition measured after 30 mins by PAGE analysis. The gist of the method:
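Compound in DMSO added to Sfp at 26.6 nM (in a 1.33× enzyme solution) in HEPES-Na pH 7.6 with MgCl2, NP-40 and BSA, and held 10 min. Reaction started with rhodamine-CoA and apo-actinorhodin-ACP, each 50 μM in a 4× substrate solution. After 30 min at room temperature, quenched with urea/EDTA and resolved by native 20% PAGE.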

Experiment [7] is described as follows: Non-competitive inhibition of Bacillus subtilis Sfp-PPTase using CoA/ActACP as substrate preincubated for 10 mins followed by substrate addition measured after 30 mins by HPLC analysis.
Another experiment concerns HepG2. Briefly: Cytotoxicity against human HepG2 cells assessed as cellular ATP content after 48 hrs by CellTiter-Glo assay. Type of experiment: cell-based. Conditions: HepG2, 48 h. The gist of the method:
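HepG2 cells exposed to compound; viability read as cellular ATP by luciferase-coupled CellTiter-Glo.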
(Cellular ATP, detected with luciferase, serves as a proxy for viable cell number.)

Experiment [8] deals with Bacillus subtilis. Nature of the experiment: Reversible inhibition of Bacillus subtilis Sfp-PPTase using rhodamine-CoA/FITC-YbbR as substrate assessed as residual enzyme activity at IC90 preincubated for 30 mins followed by 100 fold dilution and addition of substrate by fluorescence assay.
A short description of experiment [9]: Inhibition of AcpS-PPTase (unknown origin). The essentials: as §2

Calls of active or inactive are those of the source. The calls are words filed in the database; no cut-off is given here.

Regarding `Cc1ccnc(NC(=S)N2CCN(c3cccc(C(F)(F)F)c3)CC2)c1`, the IC50 – broadly, the concentration at which inhibition is half-maximal – was 9.8 µM with Bacillus subtilis [1]; 4.6 µM in experiment [4]; 0.78 µM in experiment [5]; 0.3 µM in experiment [7]; 14 µM in the experiment on HepG2. Also, the inhibition result with Bacillus subtilis [2], with Bacillus subtilis [3] and in the experiment with Bacillus subtilis [8] was “Active” in each case. Further, in the experiment on Bacillus subtilis [6], the inhibition entry is “Dose-dependent effect”.

`CSC(Cc1ccc(Cl)cc1)C(=O)Nc1ccc(Cl)cc1C(=O)O` (stereo not given): the IC50 in experiment [9] worked out at 1.4 µM.
